The source of these data is ChEMBL document CHEMBL4350958, “Rational Design of Short Peptide Variants by Using Kunitzin-RE, an Amphibian-Derived Bioactivity Peptide, for Acquired Potent Broad-Spectrum Antimicrobial and Improved Therapeutic Potential of Commensalism Coinfection of Pathogens” (J Med Chem, 2019).

In brackets after ≈: the same amount, converted by molar mass.

Data set [1] has as its system Escherichia coli. Briefly: Bactericidal activity against Escherichia coli 078 incubated for 24 hrs followed by replating on agar plate and measured after overnight incubation. The following applies: for MBC: Escherichia coli, 078, 24 h, read-out: MBC>99.9. It is filed as functional. The gist of the method: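 After the 24 h, 37 °C MHB microdilution (0.5–1 × 10^5 CFU mL−1 inoculum, peptides diluted in 0.2% BSA), 50 μL from each well was plated on agar and incubated overnight. MBC was taken as the lowest concentration killing >99.9% of cells. Three or more independent experiments, each with triplicate technical replicates.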

For data set [2], the system named is Staphylococcus aureus. Briefly: Bactericidal activity against methicillin-resistant Staphylococcus aureus ATCC 43300 incubated for 24 hrs followed by replating on agar plate and measured after overnight incubation. It is filed as functional. The following applies: for MBC: ATCC 43300, 24 h, read-out: MBC>99.9. The gist of the method:
(§1)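 After the 24 h, 37 °C MHB microdilution MIC assay, 50 μL from each well was plated on agar and incubated overnight. MBC taken as lowest peptide concentration killing >99.9% of cells. At least three independent experiments, each with three technical replicates.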

The subject of data set [3] is Escherichia coli. As to the kind of experiment: Antibacterial activity against Escherichia coli UB1005 measured after 24 hrs. It is filed as functional. The gist of the method:
(§2)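 Broth microdilution adapted from NCCLS. Mid-log bacteria were diluted in MHB to a final (0.5–1) × 10^5 CFU mL−1. Peptides were serially diluted in 0.2% BSA and mixed with an equal volume of cells. After 24 h at 37 °C, MIC was read at A492 as the lowest concentration inhibiting 95% of growth. At least three independent experiments, each with three technical replicates.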

Data set [4] concerns Candida albicans. Briefly: Antifungal activity against Candida albicans cgmcc2.2086 measured after 48 hrs by broth microdilution method. It is filed as functional. The essentials: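 Modified CLSI M27-A2 microdilution. Yeast colonies were diluted in MOPS-buffered RPMI 1640 to a final (0.5–1) × 10^3 CFU mL−1 and mixed with an equal volume of peptide serially diluted in 0.2% BSA. After 48 h at 28 °C, MIC was read at A492 as the lowest concentration inhibiting 95% of growth. At least three independent experiments, each with three technical replicates.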
For orientation: Dilution methods test growth across graded concentrations, often in twofold steps.

In data set [5] the test system is Candida albicans. Briefly: Antifungal activity against Candida albicans cgmcc2.2086 measured after 48 hrs in presence of NH4Cl by broth microdilution method. It is filed as functional.
Data set [6] concerns Staphylococcus aureus. As to the kind of experiment: Antibacterial activity against Staphylococcus aureus ATCC 29213 measured after 18 to 24 hrs in presence of NH4Cl. It is filed as functional. The gist of the method:
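MIC broth microdilution (MHB, 0.2% BSA peptide diluent, A492, 95% inhibition) run in the presence of physiological salts at final concentrations of 6 μM NH4Cl or 8 μM ZnCl2. Three independent assays, each with three technical replicates.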

Data set [7] relates to Escherichia coli. Briefly: Antibacterial activity against Escherichia coli ATCC 25922 measured after 18 to 24 hrs in presence of MgCl2. It is filed as functional.
In data set [8] the test system is Escherichia coli. Briefly: Antibacterial activity against Escherichia coli ATCC 25922 measured after 18 to 24 hrs in presence of NH4Cl. It is filed as functional.
Data set [9] deals with Escherichia coli. Briefly: Antibacterial activity against Escherichia coli K88 measured after 24 hrs. It is filed as functional. The essentials:
as §2

For data set [10], the system named is Staphylococcus aureus. As to the kind of experiment: Antibacterial activity against Staphylococcus aureus ATCC 29213 measured after 18 to 24 hrs in presence of MgCl2. It is filed as functional.
The test system of data set [11] is Salmonella typhimurium. As to the kind of experiment: Antibacterial activity against Salmonella typhimurium ATCC 14028 measured after 24 hrs. It is filed as functional. The gist of the method:
as §2

In data set [12] the test system is Candida albicans. Briefly: Antifungal activity against Candida albicans cgmcc2.2086 measured after 48 hrs in presence of FeCl by broth microdilution method. It is filed as functional.
The test system of data set [13] is Staphylococcus aureus. As to the kind of experiment: Antibacterial activity against Staphylococcus aureus ATCC 29213 measured after 24 hrs. It is filed as functional. The essentials:
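Broth microdilution modified from NCCLS. Mid-log bacteria at (0.5–1) × 10^5 CFU mL−1 in MHB, mixed with peptides serially diluted in 0.2% BSA. Incubated 24 h at 37 °C, read at A492. MIC taken as lowest concentration giving 95% growth inhibition. At least three independent experiments, each with three technical replicates.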

For data set [14], the system named is Pseudomonas aeruginosa. As to the kind of experiment: Bactericidal activity against Pseudomonas aeruginosa ATCC 27853 incubated for 24 hrs followed by replating on agar plate and measured after overnight incubation. It is filed as functional. The gist of the method:
(§3)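 Mid-log bacteria diluted in MHB to (0.5–1) × 10^5 CFU/mL and mixed 1:1 with peptide serially diluted in 0.2% BSA. After 24 h at 37 °C, 50 μL of each mixture was plated on agar and incubated overnight. MBC taken as the lowest concentration killing >99.9% of cells. At least three independent experiments, each with three technical replicates.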

For data set [15], the system named is Salmonella typhimurium. Briefly: Antibacterial activity against Salmonella typhimurium C7731 measured after 24 hrs. It is filed as functional. The gist of the method: as §2
Data set [16] has as its system Escherichia coli. As to the kind of experiment: Bactericidal activity against Escherichia coli K88 incubated for 24 hrs followed by replating on agar plate and measured after overnight incubation. It is filed as functional. The following applies: for MBC: K88, 24 h, read-out: MBC>99.9. The essentials:
as §3

Data set [17] has as its system Staphylococcus aureus. Briefly: Bactericidal activity against Staphylococcus aureus ATCC 25923 incubated for 24 hrs followed by replating on agar plate and measured after overnight incubation. It is filed as functional. The following applies: for MBC: ATCC 25923, 24 h, read-out: MBC>99.9. The essentials:
as §1

The nature of data set [18]: Therapeutic index, ratio of MHC10 for hemolytic activity in human RBC to MIC95 against Staphylococcus aureus ATCC 29213. The conditions noted are these: human red blood cells (erythrocytes), read-out: TI. It is filed as toxicity. The gist of the method: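 Therapeutic index = MHC divided by MIC. MHC is the lowest concentration giving >10% lysis of human RBC (1 h, 37 °C, 1-128 µM, A576). MIC is 95% growth inhibition by broth microdilution: bacteria in MHB 24 h at 37 °C; Candida in MOPS-buffered RPMI 1640 at (0.5–1) × 10^3 CFU mL−1, 48 h at 28 °C.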

Data set [19] is described as follows: Conformational stability in pH 7.4 sodium phosphate buffer assessed as absorption spectra at minimum dichroic band at 35 uM by CD spectra analysis. It is filed as physicochemical. The following applies: pH 7.4, 35 µM. The essentials: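 CD spectra from 190 to 250 nm of peptide at 35 μM in 10 mM PBS, 30 mM SDS micelles or 50% TFE, recorded in a 1.0-mm quartz cell. Ellipticity was converted to mean residue ellipticity. Three independent scans, each averaged over more than 3 runs.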

Data set [20] is described as follows: Bactericidal activity against Salmonella pullorum ATCC 7913 incubated for 24 hrs followed by replating on agar plate and measured after overnight incubation. It is filed as functional, Salmonella enterica subsp. enterica serovar Pullorum. The following applies: Salmonella enterica, ATCC 7913, 24 h; read-out: MBC>99.9. The essentials:
as §3

The nature of data set [21]: Antibacterial activity against Salmonella pullorum ATCC 7913 measured after 24 hrs. It is filed as functional, Salmonella enterica subsp. enterica serovar Pullorum. The conditions noted are these: Salmonella enterica, ATCC 7913, 24 h. The essentials: as §2
The test system of data set [22] is Candida tropicalis. Briefly: Fungicidal activity against Candida tropicalis cgmcc2.1975 incubated for 48 hrs followed by replating on YM agar plate and measured after 48 hrs. It is filed as functional. The gist of the method: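 Yeast diluted in MOPS-buffered RPMI 1640 to (0.5–1) × 10^3 CFU/mL (CLSI M27-A2, modified) and mixed 1:1 with peptide serially diluted in 0.2% BSA. After 48 h at 28 °C, 50 μL per well was plated on YM agar and incubated 48 h at 28 °C. MFC taken as the lowest concentration killing ≥99.9% of cells. Three or more independent experiments, triplicate wells.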

Setting [23] is: Salmonella enterica subsp. enterica serovar Typhimurium.
Where [24] appears, read: Salmonella enterica, ATCC 14028, 24 h.
[25] abbreviates: Salmonella enterica, C7731, 24 h.

With GENTAMICIN, the MBC>99.9 in data set [1] worked out at 0.5 µM; in [2] it was 16 µM; in data set [14], 1 µM; in data set [16], 1 µM; in data set [17] it was 1 µM. Besides, the MIC95 is 0.5 µM in data set [3]; more than 128 µM in data set [4]; more than 128 µM in [5]; 1 µM in [6]; 1 µM in [7]; 1 µM in data set [8]. Besides, the MIC95 in data set [9] was 1 µM; in data set [10] it was 1 µM; in data set [11] (setting [23]) it was 2 µM; in data set [12], more than 128 µM; in [13], 1 µM; in data set [15] (setting [23]) it was 1 µM.
Consider POLYMYXIN B, for which the MBC>99.9 in data set [1] is 1 µM; in [2] it was 128 µM; in [14], 4 µM; in [16] it was 1 µM; in data set [17] it was more than 128 µM. For the same compound, the MIC95 came out at 1 µM in data set [3]; 32 µM in data set [4]; 32 µM in data set [5]; 32 µM in data set [6]; 1 µM in data set [7]; 2 µM in [8]. In addition, the MIC95 is 0.5 µM in data set [9]; 32 µM in data set [10]; 2 µM in data set [11] (setting [23]); 32 µM in data set [12]; 32 µM in [13]; 2 µM in data set [15] (setting [23]).
Usually MBC stands for the smallest concentration meeting the test's criterion for killing. With H-AARIILRTRFR-NH2, the minimum bactericidal concentration (MBC) is 8 µM in data set [1]; 32 µM in data set [2]; 16 µM in [20]; 8 µM in data set [16]; 32 µM in [17]. The MIC95 in data set [3] (UB1005, 24 h) was 4 µM; in [4] (cgmcc2.2086, 48 h), 128 µM; in data set [5] (cgmcc2.2086, 48 h), more than 128 µM; in [6], 16 µM; in data set [7], 128 µM; in [8], 8 µM. In addition, the MIC95 was 4 µM in [9] (K88, 24 h); 32 µM in data set [10]; 16 µM in data set [11] (setting [24]); more than 128 µM in data set [12] (cgmcc2.2086, 48 h); 16 µM in data set [13] (ATCC 29213, 24 h); 8 µM in [21]. In data set [15] (setting [25]), this compound returned an MIC95 of 16 µM. In addition, the selectivity ratio in data set [18] is 16. In data set [19], the “Wavelength of minimum CD band” value is 200 nm. For the same compound, the “MFC<=99.9” value in data set [22] worked out at 64 µM.
Consider `CC(C)(O/N=C(\C(=O)N[C@@H]1C(=O)N2C(C(=O)[O-])=C(C[n+]3ccccc3)CS[C@H]12)c1csc(N)n1)C(=O)O` [CEFTAZIDIME], for which the MBC in [1] is 0.5 µM (≈ 0.273 µg/mL); in [2] it was 32 µM (≈ 17.5 µg/mL); in data set [20], 2 µM (≈ 1.09 µg/mL); in data set [14] (ATCC 27853, 24 h, read-out: MBC>99.9), 4 µM (≈ 2.19 µg/mL); in data set [16], 1 µM (≈ 0.547 µg/mL); in data set [17], 32 µM (≈ 17.5 µg/mL). Moreover, the MIC95 was 1 µM (≈ 0.547 µg/mL) in data set [3] (UB1005, 24 h); more than 128 µM in data set [4] (cgmcc2.2086, 48 h); more than 128 µM in [5] (cgmcc2.2086, 48 h); 16 µM in data set [6]; 2 µM in [7]; 2 µM in data set [8]. Also, the MIC95 is 1 µM (≈ 0.547 µg/mL) in data set [9] (K88, 24 h); 16 µM in [10]; 1 µM (≈ 0.547 µg/mL) in data set [11] (setting [24]); more than 128 µM in data set [12] (cgmcc2.2086, 48 h); 16 µM (≈ 8.75 µg/mL) in data set [13] (ATCC 29213, 24 h); 1 µM (≈ 0.547 µg/mL) in data set [21]. The same compound returned an MIC95 in data set [15] (setting [25]) of 1 µM (≈ 0.547 µg/mL).
